Measurements from ChEMBL document CHEMBL1122650, “Synthesis and central nervous system properties of 2-[(alkoxycarbonyl)amino]-4(5)-phenyl-2-imidazolines” (J Med Chem, 1984).
pIC50: −log10 of the molar value. Active and inactive are the calls of the source. The rule behind the calls is not given here.

How the values were obtained:
Mus musculus [1] = species: Mus musculus; experiment: Compound was evaluated for antagonism of reserpine induced hypothermia;. 5-2.5 excessive variability.; format: functional, organism-based
Method in brief: (§1)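 Male HLa (ICR) BR mice, 18-24 g, in groups of eight; reserpine 5 mg/kg ip given 2 h before oral test compound as aqueous solution. Rectal temperature taken hourly; 1-4-h hypothermia assessed by analysis of variance.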

[2] = Lethal dose in mouse, in groups of ten; format: toxicity, organism-based; conditions: in vivo
Mus musculus [3] = species: Mus musculus; experiment: Compound was evaluated for maximal electroshock antagonism (MES) against mice; format: functional
Method in brief: (§2)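 Male HLa (ICR) BR mice, groups of eight to ten, dosed ip (aqueous solution) 15 min before transcorneal electroshock (50 mA, 0.2 s). End point: abolition of tonic hind-limb extension; quantal ED50 by Litchfield-Wilcoxon.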

Mus musculus [4] = species: Mus musculus; experiment: Righting ability was determined in mice after rapid rolling (aroused); format: functional
Method in brief: (§3)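 Male Simonsen (ICR) fBR mice, 18-24 g, groups of ten, dosed with aqueous compound. Righting ability checked before (unaroused) and after (aroused) rapid rolling in the hand; ED50 by Litchfield-Wilcoxon method.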

Mus musculus [5] = species: Mus musculus; experiment: Mouse behavior activity was determined;D= Depressant.; format: functional, organism-based
Mus musculus [6] = experiment: Compound was evaluated in vivo for reserpine hypothermia after oral administration in mouse.; format: functional; method in brief: as §1
[7] = HPLC capacity factor (k'); format: ADME
Mus musculus [8] = species: Mus musculus; experiment: Righting ability was determined in mice before rapid rolling (unaroused); format: functional; method in brief: as §3
Mus musculus [9] = species: Mus musculus; experiment: Mouse behavior activity was determined; Dwk= Depressant Weak; format: functional, organism-based
Method in brief: (§4)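 Male Simonsen (ICR) fBR mice, 18-24 g, groups of three, given 3, 10, 30, 100, 300 or 1000 mg/kg ip as aqueous solution and observed for behavioral profile; deaths followed up to 7 days.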

Mus musculus [10] = species: Mus musculus; experiment: Righting ability was determined in mice […] rapid rolling (aroused); format: functional; method in brief: as §3
[11] = Compound was evaluated for lethal dose in mouse in groups of ten (values in parentheses indicates 95% confidence limits); format: toxicity, organism-based; conditions: in vivo
Mus musculus [12] = experiment: Compound was evaluated in vivo for reserpine hypothermia after oral administration in mouse. Minimum active dose was reported, with the percent reversal at 10 mg/kg in parenthesis.; format: functional
Method in brief: (§5)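 Male HLa (ICR) BR mice (18-24 g), groups of eight, dosed ip with 5 mg/kg reserpine 2 h before oral test compound given as aqueous solution. Rectal temperature measured hourly; 1-4-h thermia assessed by analysis of variance.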

Mus musculus [13] = species: Mus musculus; experiment: Compound was evaluated for maximal electroshock antagonism (MES) against mice (values in parentheses indicates 95% confidence limits); format: functional
Method in brief: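 Male HLa (ICR) BR mice, groups of eight to ten, given compound ip as aqueous solution 15 min before transcorneal electroshock (50 mA, 0.2 s). End point was abolition of tonic hind-limb extension; quantal ED50 derived by Litchfield-Wilcoxon.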

Mus musculus [14] = species: Mus musculus; experiment: Mouse behavior activity was determined; D = Depressant; format: functional, organism-based
Method in brief: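 Male Simonsen (ICR) fBR mice (18-24 g) given 3, 10, 30, 100, 300 or 1000 mg/kg ip as aqueous solution and observed for behaviour in groups of three.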

Mus musculus [15] = species: Mus musculus; experiment: Compound was evaluated for antagonism of reserpine induced hypothermia;I= Inactive.; format: functional, organism-based; method in brief: as §5
Mus musculus [16] = experiment: Compound was evaluated in vivo for reserpine hypothermia after oral administration in mouse. Minimum active dose was reported; Inactive; format: functional, organism-based; method in brief: as §1
Mus musculus [17] = species: Mus musculus; experiment: Mouse behavior activity was determined; D=Depressant.; format: functional, organism-based; method in brief: as §4
Mus musculus [18] = species: Mus musculus; experiment: Evaluated for antagonism of reserpine induced hypothermia;I= Inactive; format: functional, organism-based; method in brief: as §1
Mus musculus [19] = species: Mus musculus; experiment: Mouse behavior activity was determined; Dwk=Depressant Weak; format: functional, organism-based; method in brief: as §4
Mus musculus [20] = species: Mus musculus; experiment: Compound was evaluated for maximal electroshock antagonism (MES) against mice; Inactive; format: functional, organism-based; method in brief: as §2
Rattus norvegicus [21] = species: Rattus norvegicus; experiment: Inhibition of the 5-HT [14C]5-HT uptake by rat brain slices In vitro; format: functional
Method in brief: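 Rat cerebral cortex slices, 5 mg tissue per mL Krebs-Henseleit buffer, incubated at 37 °C with [3H]NE or [14C]5-HT; blanks at 4 °C, undosed controls. Stopped after 20 min by filtration; slice radioactivity counted; IC50 from linear regression of uptake inhibition.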

Mus musculus [22] = species: Mus musculus; experiment: Mouse behavior activity was determined; S-D=Stimulant-Depressant; format: functional, organism-based; method in brief: as §4
Mus musculus [23] = experiment: Reserpine hypothermia antagonism in mouse administered perorally with 5 mg/kg of reserpine 2 hour prior to test compound administration; format: functional; conditions: route oral
Rattus norvegicus [24] = species: Rattus norvegicus; experiment: Inhibition of the NE [3H]Norepinephrine uptake by rat brain slices In vitro; format: functional
Mus musculus [25] = species: Mus musculus; experiment: Inhibition of radioactive NE [3H]norepinephrine uptake into mouse heart; format: functional
Method in brief: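 Mice dosed ip (aqueous solution) before iv [3H]NE; hearts removed 3 h after label, washed, weighed, dissolved in Protosol and counted as dpm per mg tissue. Dose-response from linear regression.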

Mus musculus [26] = species: Mus musculus; experiment: Evaluated for antagonism of reserpine induced hypothermia; format: functional; method in brief: as §1
Mus musculus [27] = species: Mus musculus; experiment: Compound was evaluated for maximal electroshock antagonism (MES) against mice;I= Inactive; format: functional, organism-based; method in brief: as §2
Mus musculus [28] = experiment: Compound was evaluated in vivo for reserpine hypothermia after oral administration in mouse. Minimum active dose was reported; rigidity was potentiated by compound.; format: functional, organism-based; method in brief: as §1
Mus musculus [29] = species: Mus musculus; experiment: Mouse behavior activity was determined; Inactive; format: functional, organism-based; method in brief: as §4
Mus musculus [30] = species: Mus musculus; experiment: Mouse behavior activity was determined; Dwk= Depressant Weak.; format: functional, organism-based; method in brief: as §4
Mus musculus [31] = species: Mus musculus; experiment: Compound was evaluated for maximal electroshock antagonism (MES) against mice; Inactive.; format: functional, organism-based; method in brief: as §2

Structure (SMILES): COC(=O)NC1=NC(c2cccc(C)c2)CN1 (centres undefined)
- HYPO (Mus musculus [1]): excessive variability
- LD50 [2]: 500 mg/kg
- ED50 (Mus musculus [3]): 100 mg/kg
- Loss of righting reflex (Mus musculus [4]): 157 mg/kg
- Mouse behavior activity (Mus musculus [5]): Depressant
- ED50 (Mus musculus [6]): 51 mg/kg
- Log k' [7]: 0.26
- Loss of righting reflex (Mus musculus [8]): 100 mg/kg

Structure (SMILES): COC(=O)NC1=NC(c2cccc(Br)c2)CN1 (centres undefined)
- LD50 [2]: 300 mg/kg
- ED50 (Mus musculus [3]): ~68 mg/kg
- Mouse behavior activity (Mus musculus [9]): Depressant - weak
- Log k' [7]: 0.5

Structure (SMILES): CCC1(c2ccccc2)C(=O)NC(=O)NC1=O [PHENOBARBITAL]
- Loss of righting reflex (Mus musculus [10]): 107 mg/kg
- LD50 [11]: 222 mg/kg
- ED50 (Mus musculus [12]): 22 mg/kg
- ED50 (Mus musculus [13]): 15 mg/kg
- Mouse behavior activity (Mus musculus [14]): Depressant
- Loss of righting reflex (Mus musculus [8]): 60 mg/kg

Structure (SMILES): CNC1=Nc2ccc(Cl)cc2C(c2ccccc2)=[N+]([O-])C1 [CHLORDIAZEPOXIDE]
- Loss of righting reflex (Mus musculus [10]): 140 mg/kg
- LD50 [11]: 254 mg/kg
- HYPO (Mus musculus [15]): inactive
- ED50 (Mus musculus [12]): 5 mg/kg
- Mouse behavior activity (Mus musculus [14]): Depressant
- Loss of righting reflex (Mus musculus [8]): 53 mg/kg

Structure (SMILES): COC(=O)NC1=NC(c2ccccc2[S+](C)[O-])CN1C (centres undefined)
- ED50 (Mus musculus [16]): inactive
- Log k' [7]: -0.87

Structure (SMILES): COC(=O)NC1=NC(c2cccc(F)c2)CN1 (centres undefined)
- LD50 [2]: 200 mg/kg
- ED50 (Mus musculus [3]): 70 mg/kg
- Mouse behavior activity (Mus musculus [17]): Depressant
- ED50 (Mus musculus [6]): 36 mg/kg
- Log k' [7]: -0.1

Structure (SMILES): COC(=O)NC1=NC(c2ccc([S+](C)[O-])cc2)CN1C (centres undefined)
- HYPO (Mus musculus [18]): inactive
- LD50 [2]: > 1000 mg/kg
- ED50 (Mus musculus [16]): inactive
- Mouse behavior activity (Mus musculus [19]): Depressant Weak
- ED50 (Mus musculus [20]): inactive
- Log k' [7]: -1.03

Structure (SMILES): NC1=NC(c2ccccc2)CN1 (centres undefined)
- LD50 [2]: 300 mg/kg
- pIC50 (Rattus norvegicus [21]): 4.51
- Mouse behavior activity (Mus musculus [22]): Stimulant-Depressant
- ED50 (Mus musculus [20]): inactive
- Reserpine hypothermia (Mus musculus [23]): < 10 mg/kg
- Log k' [7]: -3.74
- pIC50 (Rattus norvegicus [24]): 7.00
- ED50 (Mus musculus [25]): 0.3 mg/kg

Structure (SMILES): COC(=O)NC1=NC(c2ccc(SC)cc2)CN1C (centres undefined)
- HYPO (Mus musculus [18]): inactive
- ED50 (Mus musculus [3]): 100 mg/kg
- ED50 (Mus musculus [16]): inactive
- Log k' [7]: 0.61

Structure (SMILES): CN(C)CCCN1c2ccccc2CCc2ccccc21 [IMIPRAMINE]
- HYPO (Mus musculus [26]): <0.5 mg/kg
- ED50 (Mus musculus [3]): 15 mg/kg
- pIC50 (Rattus norvegicus [21]): 5.28
- Mouse behavior activity (Mus musculus [22]): Stimulant
- Reserpine hypothermia (Mus musculus [23]): 0.63 mg/kg
- pIC50 (Rattus norvegicus [24]): 5.42
- ED50 (Mus musculus [25]): 6.7 mg/kg

Structure (SMILES): CCOC(=O)NC1=NC(c2cccc(Br)c2)CN1 (centres undefined)
- ED50 (Mus musculus [27]): inactive
- HYPO (Mus musculus [26]): <0.5 mg/kg
- Log k' [7]: 0.77

Structure (SMILES): COC(=O)NC1=NC(c2ccccc2)CN1C (centres undefined)
- LD50 [2]: 200 mg/kg
- ED50 (Mus musculus [3]): 107 mg/kg
- P (Mus musculus [28]): rigidity was potentiated by compound
- Mouse behavior activity (Mus musculus [22]): Stimulant-Depressant
- Log k' [7]: 0.06

Structure (SMILES): CCOC(=O)NC1=NC(c2ccc(CO)cc2)CN1C (centres undefined)
- Mouse behavior activity (Mus musculus [29]): inactive
- LD50 [2]: 500 mg/kg
- ED50 (Mus musculus [20]): inactive
- Log k' [7]: -0.29

Structure (SMILES): COC(=O)NC1=NC(c2cccc(Cl)c2)CN1 (centres undefined)
- LD50 [2]: 300 mg/kg
- ED50 (Mus musculus [3]): 48 mg/kg
- Mouse behavior activity (Mus musculus [30]): Depressant - weak
- Log k' [7]: 0.4

Structure (SMILES): COC(=O)NC1=NC(c2ccc(C)cc2)CN1 (centres undefined)
- HYPO (Mus musculus [26]): >20 mg/kg
- LD50 [2]: > 1000 mg/kg
- Mouse behavior activity (Mus musculus [30]): Depressant - weak
- Log k' [7]: 0.3
- ED50 (Mus musculus [31]): inactive

Structure (SMILES): CCOC(=O)NC1=NC(c2ccccc2)CN1C (centres undefined)
- HYPO (Mus musculus [26]): <0.5 mg/kg
- LD50 [2]: 200 mg/kg
- ED50 (Mus musculus [3]): 78 mg/kg
- P (Mus musculus [28]): rigidity was potentiated by compound
- Mouse behavior activity (Mus musculus [22]): Stimulant-Depressant
- Log k' [7]: 0.41
- Loss of righting reflex (Mus musculus [8]): 100 mg/kg
